Measurements from ChEMBL document CHEMBL1770099, “Aromatic ring functionalization of benzolactam derivatives: new potent dopamine D3 receptor ligands” (Bioorg Med Chem Lett, 2011).

Experiments:
[1] = target: D(1A) dopamine receptor (Sus scrofa, UniProt P50130); assay: Displacement of [3H]SCH-23390 from dopamine D1 receptor in pig striatal membranes; assay type: cell membranes, Striatum, Membrane
In short: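 Competition binding with D1-selective radioligand [3H]SCH23390 on porcine striatal membranes; Ki values are means of two to four individual competition experiments, each run in triplicate.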

[2] = target: T1, D(2) dopamine receptor (Homo sapiens, UniProt P14416); assay: Displacement of [3H]Spiperone from human dopamine D2 long receptor expressed in CHO cells; assay type: cell-based
T1 sequence (P14416 whole entry): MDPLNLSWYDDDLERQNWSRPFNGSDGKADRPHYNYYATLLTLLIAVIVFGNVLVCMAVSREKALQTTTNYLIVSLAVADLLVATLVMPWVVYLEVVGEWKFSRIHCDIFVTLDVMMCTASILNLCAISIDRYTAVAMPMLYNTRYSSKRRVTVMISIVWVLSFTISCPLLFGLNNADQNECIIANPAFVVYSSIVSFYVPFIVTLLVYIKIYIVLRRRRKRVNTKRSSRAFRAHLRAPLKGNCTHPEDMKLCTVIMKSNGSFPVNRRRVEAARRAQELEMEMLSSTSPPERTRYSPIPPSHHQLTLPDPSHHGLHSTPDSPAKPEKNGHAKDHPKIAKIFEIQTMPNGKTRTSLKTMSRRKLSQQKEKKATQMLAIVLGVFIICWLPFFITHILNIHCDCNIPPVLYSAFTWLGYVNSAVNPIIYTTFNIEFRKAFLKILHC
In short: (§1)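 Competition for [3H]spiperone binding to cloned human receptor (D2long, D2short or D4.4) stably expressed in CHO cells; Ki values are means of two to four individual competition experiments, each run in triplicate.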

[3] = target: T1, D(2) dopamine receptor; assay: Displacement of [3H]Spiperone from human dopamine D2 short receptor expressed in CHO cells; assay type: cell-based; in short: as §1
[4] = target: T2, D(3) dopamine receptor (Homo sapiens, UniProt P35462); assay: Displacement of [3H]Spiperone from human dopamine D3 receptor expressed in CHO cells; assay type: cell-based
T2 sequence (P35462 whole entry): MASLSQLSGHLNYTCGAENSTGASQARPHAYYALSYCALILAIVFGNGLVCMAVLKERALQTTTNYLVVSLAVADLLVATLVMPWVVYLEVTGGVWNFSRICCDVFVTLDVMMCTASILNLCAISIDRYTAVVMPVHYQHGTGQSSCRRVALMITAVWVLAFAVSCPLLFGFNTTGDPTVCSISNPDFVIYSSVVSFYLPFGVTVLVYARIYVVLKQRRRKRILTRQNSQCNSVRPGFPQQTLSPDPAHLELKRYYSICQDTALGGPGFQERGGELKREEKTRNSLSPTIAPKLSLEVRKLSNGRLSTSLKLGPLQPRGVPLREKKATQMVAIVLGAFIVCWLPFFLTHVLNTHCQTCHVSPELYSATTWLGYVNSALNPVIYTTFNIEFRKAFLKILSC

[5] = target: T3, D(4) dopamine receptor (Homo sapiens, UniProt P21917); assay: Displacement of [3H]Spiperone from human dopamine D4.4 receptor expressed in CHO cells; assay type: cell-based; in short: as §1
T3 sequence (P21917 whole entry): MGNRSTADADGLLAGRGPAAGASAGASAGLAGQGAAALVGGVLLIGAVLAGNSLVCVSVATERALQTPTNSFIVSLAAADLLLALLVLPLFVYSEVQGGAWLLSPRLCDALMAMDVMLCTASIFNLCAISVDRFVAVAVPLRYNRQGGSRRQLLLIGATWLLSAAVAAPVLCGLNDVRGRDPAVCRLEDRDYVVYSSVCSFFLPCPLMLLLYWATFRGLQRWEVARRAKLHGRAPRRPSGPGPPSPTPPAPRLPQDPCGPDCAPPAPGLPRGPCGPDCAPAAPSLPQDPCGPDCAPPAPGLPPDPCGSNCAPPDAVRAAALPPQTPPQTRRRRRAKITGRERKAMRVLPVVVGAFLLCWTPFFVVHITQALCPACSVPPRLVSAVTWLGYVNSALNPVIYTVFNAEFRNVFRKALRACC

[6] = Displacement of [3H]WAY-100635 from pig 5-HT1A receptor; set-up: species or system Sus scrofa
[7] = target: 5-hydroxytryptamine receptor 2A (Sus scrofa, UniProt P50129); assay: Displacement of [3H]Ketanserin from pig 5-HT2 receptor
Sequence of 5-hydroxytryptamine receptor 2A (P50129 whole entry): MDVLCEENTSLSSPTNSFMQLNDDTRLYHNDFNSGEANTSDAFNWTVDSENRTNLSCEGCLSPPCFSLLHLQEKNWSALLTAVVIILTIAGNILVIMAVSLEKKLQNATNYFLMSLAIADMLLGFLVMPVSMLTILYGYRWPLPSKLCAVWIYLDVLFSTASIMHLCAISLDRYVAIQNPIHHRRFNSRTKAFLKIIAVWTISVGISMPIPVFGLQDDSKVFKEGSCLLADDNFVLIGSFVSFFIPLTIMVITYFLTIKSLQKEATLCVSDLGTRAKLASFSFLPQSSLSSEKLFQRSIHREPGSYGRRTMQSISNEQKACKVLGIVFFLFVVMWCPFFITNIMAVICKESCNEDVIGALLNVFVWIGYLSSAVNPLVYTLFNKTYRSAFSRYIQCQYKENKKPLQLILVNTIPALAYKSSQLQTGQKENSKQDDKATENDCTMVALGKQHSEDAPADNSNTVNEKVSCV

[8] = Displacement of [3H]Prazosin from pig adrenergic alpha1 receptor; set-up: species or system Sus scrofa
[9] = target: T2, D(3) dopamine receptor; assay: Agonist activity at human dopamine D3 receptor expressed in dhfr-deficient CHO cells assessed as [3H]thymidine incorporation; assay type: functional, cell-based
[10] = Selectivity ratio of Ki for dopamine D2 long receptor to Ki for dopamine D3 receptor
[11] = target: T2, D(3) dopamine receptor; assay: Binding affinity to dopamine D3 receptor

Sequence of D(1A) dopamine receptor (P50130 whole entry): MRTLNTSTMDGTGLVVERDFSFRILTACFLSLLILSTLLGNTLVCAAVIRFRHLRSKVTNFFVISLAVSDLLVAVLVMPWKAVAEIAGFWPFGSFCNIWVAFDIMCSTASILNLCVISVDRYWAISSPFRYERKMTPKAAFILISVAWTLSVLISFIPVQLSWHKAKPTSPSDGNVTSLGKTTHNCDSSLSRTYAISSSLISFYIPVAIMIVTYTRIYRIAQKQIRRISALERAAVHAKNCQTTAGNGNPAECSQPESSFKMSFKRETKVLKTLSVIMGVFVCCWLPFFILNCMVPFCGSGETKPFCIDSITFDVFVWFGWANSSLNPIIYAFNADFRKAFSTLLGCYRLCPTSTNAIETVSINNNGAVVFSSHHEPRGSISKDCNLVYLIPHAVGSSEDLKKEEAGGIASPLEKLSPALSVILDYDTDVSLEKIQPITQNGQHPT

COc1ccccc1N1CCN(CCCCN2CCc3cc(-c4ccccc4)ccc3C2=O)CC1
Ki [1]: 640 nM
Ki [2]: 38 nM
Ki [3]: 15 nM
Ki [4]: 0.25 nM
Ki [5]: 3.4 nM
Ki [6]: 38 nM
Ki [7]: 330 nM
Ki [8]: 5.4 nM
EC50 [9]: 3.3 nM

COc1ccccc1N1CCN(CCCCN2CCc3ccccc3C2=O)CC1
Ki [1]: 2500 nM
Ki [2]: 21 nM
Ki [3]: 7 nM
Ki [5]: 1.9 nM
Ki [6]: 2.4 nM
Ki [7]: 990 nM
Ki [8]: 2.3 nM

COc1ccc2c(c1)CCCN(CCCCN1CCN(c3ccccc3OC)CC1)C2=O
Ki [1]: 2100 nM
Ki [2]: 3.2 nM
Ki [3]: 0.93 nM
Ki [4]: 0.27 nM
Ki [5]: 3 nM
Ki [6]: 2.5 nM
Ki [7]: 810 nM
Ki [8]: 3.7 nM

Cc1nc(-c2ccc(C(=O)N[C@H]3CC[C@H](CCN4CCc5ccc(S(C)(=O)=O)cc5CC4)CC3)cc2)no1
Ratio Ki [10]: 100
Ki [11]: 4 nM

COc1ccccc1N1CCN(CCCCN2CCc3cc(-c4ccncc4)ccc3C2=O)CC1
Ki [1]: 380 nM
Ki [4]: 0.12 nM
Ki [5]: 3.4 nM
Ki [6]: 13 nM
Ki [7]: 160 nM
Ki [8]: 2.2 nM

COc1ccccc1N1CCN(CCCCN2CCc3cc(F)ccc3C2=O)CC1
Ki [1]: 2300 nM
Ki [2]: 26 nM
Ki [3]: 9.2 nM
Ki [4]: 1.6 nM
Ki [5]: 2.8 nM
Ki [6]: 1.7 nM
Ki [7]: 840 nM
Ki [8]: 3.1 nM

COc1ccccc1N1CCN(CCCCN2CCc3cc(-c4cccs4)ccc3C2=O)CC1
Ki [1]: 480 nM
Ki [2]: 11 nM
Ki [3]: 6.9 nM
Ki [4]: 0.12 nM
Ki [5]: 2.3 nM
Ki [6]: 6.2 nM
Ki [7]: 190 nM
Ki [8]: 3.7 nM
EC50 [9]: 2.8 nM

COc1ccccc1N1CCN(CCCCN2CCc3c(cccc3-c3ccccc3)C2=O)CC1
Ki [1]: 220 nM
Ki [2]: 52 nM
Ki [3]: 63 nM
Ki [4]: 12 nM
Ki [5]: 9.8 nM
Ki [6]: 47 nM
Ki [7]: 230 nM
Ki [8]: 1.3 nM

CC(=O)Nc1ccc(CCN2C[C@@H]3COc4ccc(C#N)cc4[C@H]3C2)cc1
Ratio Ki [10]: 37
Ki [11]: 2 nM

COc1ccccc1N1CCN(CCCCN2CCCc3ccccc3C2=O)CC1
Ki [1]: 2900 nM
Ki [2]: 3.9 nM
Ki [3]: 1.5 nM
Ki [4]: 0.27 nM
Ki [5]: 1.3 nM
Ki [6]: 1.7 nM
Ki [7]: 1100 nM
Ki [8]: 5.7 nM
EC50 [9]: 0.33 nM

COc1ccccc1N1CCN(CCCCN2CCc3cc(C#N)ccc3C2=O)CC1
Ki [1]: 3200 nM
Ki [2]: 38 nM
Ki [3]: 22 nM
Ki [4]: 1.3 nM
Ki [5]: 6.1 nM
Ki [6]: 3.8 nM
Ki [7]: 430 nM
Ki [8]: 3.8 nM

COc1ccccc1N1CCN(CCCCNC(=O)c2ccc(-c3ccc(C(C)=O)cc3)cc2)CC1
Ratio Ki [10]: 130

C#Cc1ccc2c(c1)CCN(CCCCN1CCN(c3ccccc3OC)CC1)C2=O
Ki [1]: 1900 nM
Ki [2]: 24 nM
Ki [3]: 8.8 nM
Ki [4]: 0.5 nM
Ki [5]: 4.1 nM
Ki [6]: 14 nM
Ki [7]: 920 nM
Ki [8]: 2.4 nM

COc1ccccc1N1CCN(CCCCN2CCCc3cc(-c4cccs4)ccc3C2=O)CC1
Ki [1]: 920 nM
Ki [2]: 5.1 nM
Ki [3]: 2.1 nM
Ki [4]: 0.29 nM
Ki [5]: 2.9 nM
Ki [6]: 68 nM
Ki [7]: 530 nM
Ki [8]: 9.7 nM

COc1ccccc1N1CCN(CCCCN2CCc3cc(-c4ccco4)ccc3C2=O)CC1
Ki [1]: 580 nM
Ki [2]: 16 nM
Ki [3]: 4.8 nM
Ki [4]: 0.21 nM
Ki [5]: 3.3 nM
Ki [6]: 19 nM
Ki [7]: 330 nM
Ki [8]: 1.6 nM
EC50 [9]: 2.3 nM
